Screening results from PubChem BioAssay.
This is a sample that favours compounds with a hit; in the whole collection about 2.5% have one here.
SENP8 block-1 – blocks human SENP8 cleavage of Nedd8 substrate | Q96LD8 | recombinant SENP8, Nedd8 substrate fluorescence | inhibition, % at 20 µM | actives 0.64% (n = 360,000); in the data active = inhibition mostly above about 40%, no sharp cut-off; inactive = mostly below about 27%
SENP8 block-2 – blocks the human protease SENP8 | Q96LD8 | inhibition, % at 10 µM | purified SENP8, Z-RLRGG-aminoluciferin cleavage, luminescence | actives 1.2% (n = 330,000) | AID 2540; in the data active = inhibition above about 50%
SENP7 inh – blocks the human protease SENP7; Q9BQF6; recombinant SENP7, Z-RLRGG-aminoluciferin luminescence, 40 min; inhibition, % at 5 µM; actives 1.5% (n = 330,000); AID 434973;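 active = inhibition above about 50% at the single test dose, limit read from the data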;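 note: plate controls were DMSO with enzyme for no effect and no enzyme buffer wells for full effect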
SENP1 inh – SENP1 (human) catalytic domain inhibition; Q9P0U3; actives 0.21% (n = 360,000); recombinant SENP1 catalytic domain, CyPet-SUMO1-YPet FRET cleavage; inhibition, % at 10 µM; AID 624204;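 active = inhibition at least 30% at 10 µM, raw YFP signal under a set limit, fluorescence ratio 0.5 to 1.5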;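 note: 0% = enzyme with DMSO and 100% = no enzyme wells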
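Material – human SENP1 catalytic domain · Input – SENP1 enzyme, 20 pM final · Compound dosing – single concentration of 10 µM compound, 0.5% DMSO final · Timing – enzyme reaction for 50 min at room temperature, dark · Measured by – FRET fluorescence in CFP and YFP emission channels · Control set – no-enzyme wells low, DMSO-plus-enzyme wells high control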
SENP6 inh – inhibitors of human SENP6 protease | inhibition, % at 10 µM | actives 1.8% (n = 330,000) | Q9GZR1 | Recombinant SENP6 catalytic domain, aminoluciferin luminescence | AID 2599;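 active = inhibition above about 50% at the single tested dose, limit read from the data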;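 note: plate controls were DMSO wells with enzyme for no effect and DMSO wells lacking enzyme for full effect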
Target sequence (Q9GZR1 628-1112 limits assumed): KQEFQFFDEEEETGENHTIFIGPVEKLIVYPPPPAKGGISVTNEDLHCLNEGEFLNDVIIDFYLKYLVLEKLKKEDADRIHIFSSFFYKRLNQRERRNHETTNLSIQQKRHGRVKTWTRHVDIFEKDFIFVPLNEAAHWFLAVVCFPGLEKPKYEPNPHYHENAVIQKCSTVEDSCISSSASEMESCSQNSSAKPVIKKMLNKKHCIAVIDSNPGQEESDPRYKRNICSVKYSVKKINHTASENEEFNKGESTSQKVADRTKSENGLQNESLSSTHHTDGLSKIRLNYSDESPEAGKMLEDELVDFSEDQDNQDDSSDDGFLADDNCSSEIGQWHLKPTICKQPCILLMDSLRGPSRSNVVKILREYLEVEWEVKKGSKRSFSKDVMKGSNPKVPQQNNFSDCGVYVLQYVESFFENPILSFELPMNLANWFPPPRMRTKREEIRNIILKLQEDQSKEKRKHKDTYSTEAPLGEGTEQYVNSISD
The depositor's hits bear a star; i = inactive; · = no result shown.

SMILES | SENP8 block-1 | SENP8 block-2 | SENP7 inh | SENP1 inh | SENP6 inh
N/C(=N\OC(=O)c1cc(Cl)ccc1Cl)c1ccncc1 | 15 | 1 | 2 | 2 | -14
CCOC(=O)C1CCN(C(=O)c2c(C)oc3c2C(=O)c2ccccc2C3=O)CC1 | 60* | 15 | 22 | 6 | 47
CC1=NN(c2ccccc2)C(=O)/C1=C\C=C1/N(C)c2ccccc2C1(C)C | 47* | 0 | 5 | 48* | 12
Cc1c(Cc2ccccc2)c(=O)oc2cc(O)cc(O)c12 | -384 | -7 | 7 | -35 | -5
CCc1ccc(C(C(=O)NC2CCCCC2)N(C(=O)c2csnn2)C2CC2)cc1 (stereo not drawn) | 7 | -7 | -7 | 1 | -21
N#CC(C#N)=NNc1ccc(S(=O)(=O)N2CCCC2)cc1 | 47* | -9 | -3 | 0 | 2
O=C(Nc1nc2ccsc2c(=O)s1)c1ccc(Cl)cc1 | -113 | 94* | 100* | -29 | 95*
Nc1ccc(C#Cc2ccccc2)cc1 | -7 | 3 | 13 | 2 | 33
CS(=O)(=O)N(CC(=O)Nc1ccc(S(=O)(=O)N2CCCC2)cc1)c1ccccc1 | 8 | 6 | 8 | 2 | -13
CCCC(=O)Nc1nc2ccc(S(N)(=O)=O)cc2s1 | 11 | 1 | 7 | 4 | -8
CSc1ncccc1C(=O)Nc1nc2ccc(Oc3ccccc3)cc2s1 | -159 | 90* | 95* | -1 | 94*
Cc1nnsc1C(=O)NC(=O)Nc1ccc(F)c(Cl)c1 | 25 | 78* | 18 | -1 | 82*
O=C(Nc1ccc(Oc2ccccc2)cc1)c1csc([C@H]2C[C@H](O)[C@@H](CO)O2)n1 | 19 | · | · | 0 | ·
CC1=NN(C(C#N)c2ccccc2O)C(C)(C)C1 (stereo not drawn) | 43* | -7 | 2 | 1 | 9
COc1ccc(C(=O)ON=C(C)c2nccs2)cc1 | 15 | · | · | 7 | ·
CCc1cc2c(=O)c(-c3nc(C)cs3)coc2cc1O | -16 | 38 | 77* | -8 | 66*
Nc1nc(-c2ccc3c(c2)OCCO3)cs1 | 9 | -9 | 3 | 1 | 31
O=C(Nc1ccccc1Cl)Nc1ccccc1Cl | 8 | -8 | 4 | 0 | -8
Cn1cccc1/C=C1\SC(=S)N(NC(=O)c2ccc(F)cc2)C1=O | 52* | 7 | -4 | -85 | 1
Cc1c(N2C(=O)c3ccccc3C2(O)c2ccccc2)c(=O)n(-c2ccccc2)n1C (stereo not drawn) | 5 | -2 | -1 | 3 | 95*
O=C1C=C(Nc2cccc3cccnc23)c2ccccc2C1=O | 43* | 10 | 9 | -21 | 33
O=C(COC(=O)C1CC1)Nc1ccc(N=Nc2ccccc2)cc1 | 43* | -28 | -2 | 1 | -13
CCOC(=O)N1CCN(C(=O)CCc2ccc(S(=O)(=O)NC(C)(C)C)cc2)CC1 | 0 | -6 | -12 | 2 | -1
Cc1ccc(-c2nc(-c3ccccn3)no2)cc1Cl | -16 | 96* | 99* | 2 | 95*
O=C(O)c1ccc(-c2cccc(-c3nn4c(=O)cc(N5CCNCC5)nc4s3)c2)cc1 | -24 | · | · | -2 | ·
SMILES | SENP8 block-1 | SENP8 block-2 | SENP7 inh | SENP1 inh | SENP6 inh
Fc1ccc(N2CCN(C3=Nc4cccc5cccc3c45)CC2)cc1 | 17 | -4 | 0 | 90* | 5
CCN(CC)Cc1cc(O)c(CN(CC)CC)cc1O | 24 | · | · | 46* | ·
O=C(CN1C(=O)c2ccccc2C1=O)Nc1cccc2cccnc12 | -2 | -6 | 1 | 3 | -5
Cc1ccc(NC(=O)CN2C(=O)S/C(=C/c3ccc(-c4cccc(C(=O)O)c4)o3)C2=O)cc1 | -273 | · | · | -29 | ·
Cc1cc(Cl)ccc1-c1nc(NC(C)C)nc2ccsc12 | i | · | · | -24 | ·
COC(=O)[C@]12CCCCC=C1N(Cc1ccccc1)C(=O)[C@H](CC(=O)NCCc1ccccc1OC)C2 | 3 | · | · | 0 | ·
Cc1ccc(CSc2nnc(SCC(=O)N/N=C/c3ccccc3OCC(=O)O)s2)cc1 | 18 | 60* | 22 | -2 | 88*
Cc1cccc(NC(=S)Nc2ccccn2)c1 | 2 | -2 | 9 | -2 | -4
Cc1[nH]n(-c2ccccc2)c(=O)c1C(C[N+](=O)[O-])c1ccc(Cl)cc1 (stereo not drawn) | 45* | -3 | 22 | 1 | 23
Nc1nccc(/C=C/c2c(Cl)cccc2Cl)n1 | -355 | -2 | -6 | 0 | -2
O=C(CSCc1c(F)cccc1Cl)NNC(=S)NC1CCCCC1 | -2 | 2 | 6 | 0 | 0
O=c1c2cc(Cl)ccc2nc(-c2ccc(Cl)c(Cl)c2)n1O | -19 | 15 | 9 | 5 | 59*
CCCCn1c(N)c(N(CCC(C)C)C(=O)c2ccc3c(c2)OCO3)c(=O)[nH]c1=O | -9 | 5 | -3 | -8 | -8
O=C(O)c1cccnc1C(=O)O | 41* | 2 | 1 | 5 | 2
Cn1nc(-c2ccccn2)nc2c(=O)n(C)c(=O)nc1-2 | 93* | 97* | 96* | 33* | -8
C/C(=N\Nc1cccc2cccnc12)c1ccccn1 | -25 | 89* | 92* | -7 | 72*
CCc1nc2sccc2c(=O)[nH]1 | 3 | 4 | 7 | 1 | 2
Nc1ccc(OCc2ccco2)cc1 | 19 | 2 | 54* | 0 | 2
O=C(COc1ccc(CNC[C@H]2O[C@@H](n3ccc(=O)[nH]c3=O)[C@H](O)[C@@H]2O)cc1)Nc1ccccn1 | 8 | · | · | -1 | ·
CC12CCC(=O)N1C(C(=O)Nc1ccc(SC(F)F)cc1)CS2 (stereo not drawn) | -2 | -1 | -7 | 0 | -4
CC1CCN(C(=O)c2ccc3c(c2)C(=O)c2ccccc2-3)CC1 | 16 | · | · | 1 | ·
Cc1[nH]c(N=Nc2ccccc2)nc1N=Nc1ccccc1 | 68* | -6 | 1 | 6 | -31
O=C1c2c(O)ccc(O)c2C(=O)c2c(NCCNCCO)ccc(NCCNCCO)c21 | 51* | 17 | 15 | 1 | 13
C[C@]12CC[C@@H]3c4ccc(OC(=O)c5ccccc5)cc4CC[C@H]3[C@@H]1CC[C@@H]2O | 1 | 6 | 5 | 3 | 6
CC(C)CNc1ncnc2c1ncn2[C@H]1CN(Cc2ccco2)C[C@@H](CO)O1 | 9 | · | · | -2 | ·
CC(OC(=O)Cn1[nH]c(=O)c2ccccc2c1=O)C(=O)NC1(C#N)CCCCC1 (stereo not drawn) | 11 | -10 | -9 | 3 | -17
O=C(Nc1ccc(N2CCCC(O)C2)cc1)c1snc2c(=O)[nH]cnc12 (stereo not drawn) | 6 | -1 | -4 | 1 | -9
